Data taken from ChEMBL document CHEMBL4145466, “Design, synthesis, and biological evaluation of novel combretastatin A-4 thio derivatives as microtubule targeting agents” (Eur J Med Chem, 2018).
Calls of active or inactive are those of the source. The calls are words filed in the database; no cut-off is given here.

Key:
A-431 [1] = experiment: Induction of apoptosis in human A431 cells after 24 hrs by FITC Annexin V/propidium iodide staining-based FACScan flow cytometric analysis; assay type: functional, cell-based
In short: (§1)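 After 24 h of compound exposure, 1 × 10^6 cells were labelled with annexin V-FITC and PI for 15 min at 25 °C in the dark. They were read on a FACScan with 488 nm excitation, detecting FITC at 525 nm and PI at 620 nm. Results are mean ± SD of three independent experiments, with Dunnett's test against control.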

Tubulin [2] = experiment: Inhibition of tubulin polymerization in human HaCaT cells assessed as micronuclei formation at 1 uM after 24 hrs by ELISA; assay type: cell-based
Tubulin (Homo sapiens) [3] = target: T1, Tubulin (Homo sapiens) (UniProt P68371+Q9H4B7+P0DPH7+P68366+Q13509+Q71U36+P04350+Q3ZCM7+P07437+P68363+Q9BQE3+Q6PEY2+Q13885+Q9BVA1+Q9BUF5); experiment: Inhibition of tubulin polymerization in human A431 cells assessed as micronuclei formation at 1 uM after 24 hrs by ELISA; assay type: cell-based
MDA-MB-231 [4] = experiment: Induction of apoptosis in human MDA-MB-231 cells after 24 hrs by FITC Annexin V/propidium iodide staining-based FACScan flow cytometric analysis; assay type: functional, cell-based; in short: as §1
MDA-MB-231 [5] = experiment: Cytotoxicity against human MDA-MB-231 cells after 48 hrs by MTT assay; assay type: functional, cell-based; details: MDA-MB-231, 48 h
In short: (§2)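 Cells in DMEM with 10% FBS were plated at 2 × 10^4 per well and left overnight, then treated for 48 h at 0.6–20 µM (six concentrations) from 10 mM DMSO stocks. MTT was added for 2 h, and formazan was dissolved in DMSO and read at 570 nm. Viability was expressed as % of control, with IC50 taken from dose-response curves. Results are mean ± SD of three independent experiments.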

Tubulin (Homo sapiens) [6] = target: T1, Tubulin (Homo sapiens); experiment: Inhibition of tubulin polymerization in human MDA-MB-231 cells assessed as micronuclei formation at 1 uM after 24 hrs by ELISA; assay type: cell-based
Tubulin (Homo sapiens) [7] = target: T1, Tubulin (Homo sapiens); experiment: Inhibition of tubulin polymerization in human SKOV3 cells assessed as perturbation in cytoskeleton structure at 1 uM after 24 hrs by ELISA; assay type: cell-based
Tubulin (Homo sapiens) [8] = target: T1, Tubulin (Homo sapiens); experiment: Inhibition of tubulin polymerization in human MCF7 cells assessed as micronuclei formation at 1 uM after 24 hrs by ELISA; assay type: cell-based
SK-OV-3 = experiment: Cytotoxicity against human SKOV3 cells after 48 hrs by MTT assay; assay type: functional, cell-based; details: SK-OV-3, 48 h; in short: as §2
Tubulin (Homo sapiens) [9] = target: T1, Tubulin (Homo sapiens); experiment: Inhibition of tubulin polymerization in human MCF7 cells assessed as perturbation in cytoskeleton structure at 1 uM after 24 hrs by ELISA; assay type: cell-based
Tubulin (Homo sapiens) [10] = target: T1, Tubulin (Homo sapiens); experiment: Inhibition of tubulin polymerization in human HeLa cells assessed as micronuclei formation at 1 uM after 24 hrs by ELISA; assay type: cell-based
A-431 [11] = experiment: Cell cycle arrest in human A431 cells assessed as accumulation of cells at G2/M phase at 0.1 to 1 uM after 24 hrs by propidium iodide staining-based FACS analysis; assay type: functional
In short: (§3)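 Cells were seeded at 5 × 10^5 per well in DMEM with 10% FBS and left overnight, then exposed to 0.1, 0.5 or 1 µM for 24 h. DMSO served as the negative control and 50 nM camptothecin as the positive control. Cells were trypsinized, fixed in 70% ethanol for 30 min at 4 °C, stained with 50 µg/mL PI plus 100 µg/mL RNase A for 30 min in the dark, and analysed by flow cytometry. Results are mean ± SD of three experiments, compared by ANOVA with Dunnett's test.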

HeLa [12] = experiment: Induction of apoptosis in human HeLa cells after 24 hrs by FITC Annexin V/propidium iodide staining-based FACScan flow cytometric analysis; assay type: functional, cell-based; in short: as §1
HaCaT [13] = experiment: Induction of apoptosis in human HaCaT cells after 24 hrs by FITC Annexin V/propidium iodide staining-based FACScan flow cytometric analysis; assay type: cell-based; in short: as §1
HaCaT [14] = experiment: Cell cycle arrest in human HaCaT cells assessed as accumulation of cells at G2/M phase at 0.1 to 1 uM after 24 hrs by propidium iodide staining-based FACS analysis; in short: as §3
Tubulin (Homo sapiens) [15] = target: T1, Tubulin (Homo sapiens); experiment: Inhibition of tubulin polymerization in human MCF7 cells assessed as micronuclei formation at 1 uM after 24 hrs by Hoechst 33258/FITC staining-based […] analysis; assay type: cell-based
In short: (§4)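 Cells seeded at 12.5 × 10^4 per well and exposed to 1 µM compound for 24 h. Nuclei were stained with Hoechst 33258 (10 µg/mL, 30 min, 37 °C), then fixed in 4% formaldehyde/PBS (15 min, RT). Cells were permeabilized with 1% Triton X-100, blocked with 2% BSA/PBS for 1 h, and incubated with anti-α-tubulin-FITC (1:50) overnight at 4 °C. Imaged by fluorescence microscopy.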

Tubulin [16] = experiment: Inhibition of tubulin polymerization in human HaCaT cells assessed as perturbation in cytoskeleton structure at 1 uM after 24 hrs by ELISA; assay type: cell-based
Tubulin (Homo sapiens) [17] = target: T1, Tubulin (Homo sapiens); experiment: Inhibition of tubulin polymerization in human A431 cells assessed as micronuclei formation at 1 uM after 24 hrs by Hoechst 33258/FITC staining-based flow cytometric analysis; assay type: cell-based
Tubulin (Homo sapiens) [18] = target: T1, Tubulin (Homo sapiens); experiment: Inhibition of tubulin polymerization in human HeLa cells assessed as perturbation in cytoskeleton structure at 1 uM after 24 hrs by ELISA; assay type: cell-based
MDA-MB-231 [19] = experiment: Cell cycle arrest in human MDA-MB-231 cells assessed as accumulation of cells at G2/M phase at 0.1 to 1 uM after 24 hrs by propidium iodide staining-based FACS analysis; assay type: functional; in short: as §3
A-431 [20] = experiment: Cytotoxicity against human A431 cells after 48 hrs by MTT assay; assay type: functional, cell-based; details: A-431, 48 h; in short: as §2
Tubulin (Homo sapiens) [21] = target: T1, Tubulin (Homo sapiens); experiment: Inhibition of tubulin polymerization in human MDA-MB-231 cells assessed as micronuclei formation at 1 uM after 24 hrs by Hoechst 33258/FITC staining-based flow cytometric analysis; assay type: cell-based
MCF7 [22] = experiment: Induction of apoptosis in human MCF7 cells after 24 hrs by FITC Annexin V/propidium iodide staining-based FACScan flow cytometric analysis; assay type: functional, cell-based; in short: as §1
MCF7 [23] = experiment: Cell cycle arrest in human MCF7 cells assessed as accumulation of cells at G2/M phase at 0.1 to 1 uM after 24 hrs by propidium iodide staining-based FACS analysis; assay type: functional; in short: as §3
HaCaT [24] = experiment: Cytotoxicity against human HaCaT cells after 48 hrs by MTT assay; assay type: cell-based; in short: as §2
A549 = experiment: Cytotoxicity against human A549 cells after 48 hrs by MTT assay; assay type: functional, cell-based; details: A549, 48 h
[25] = Cytotoxicity against human CCD39Lu cells after 48 hrs by MTT assay; assay type: cell-based; in short: as §2
Tubulin [26] = experiment: Inhibition of tubulin polymerization in human HaCaT cells assessed as perturbation in cytoskeleton structure at 1 uM after 24 hrs by Hoechst 33258/FITC staining-based […]; assay type: cell-based; in short: as §4
Tubulin (Homo sapiens) [27] = target: T1, Tubulin (Homo sapiens); experiment: Inhibition of tubulin polymerization in human SKOV3 cells assessed as micronuclei formation at 1 uM after 24 hrs by ELISA; assay type: cell-based
Tubulin (Homo sapiens) [28] = target: T1, Tubulin (Homo sapiens); experiment: Inhibition of tubulin polymerization in human SKOV3 cells assessed as perturbation in cytoskeleton structure at 1 uM after 24 hrs by Hoechst 33258/FITC staining-based flow cytometric analysis; assay type: cell-based; in short: as §4
HeLa [29] = experiment: Cytotoxicity against human HeLa cells after 48 hrs by MTT assay; assay type: functional, cell-based; in short: as §2

| SMILES | Activity (A-431 [1]) | inhibition (INH) (Tubulin [2]) | inhibition (Tubulin (Homo sapiens) [3]) | Activity (MDA-MB-231 [4]) | IC50 (MDA-MB-231 [5]) [nM] | inhibition (Tubulin (Homo sapiens) [6]) | inhibition (Tubulin (Homo sapiens) [7]) | inhibition (Tubulin (Homo sapiens) [8]) | IC50 (SK-OV-3) [nM] | inhibition (Tubulin (Homo sapiens) [9]) | inhibition (Tubulin (Homo sapiens) [10]) | Activity (A-431 [11]) | Activity (HeLa [12]) | Activity (HaCaT [13]) | Activity (HaCaT [14]) | inhibition (Tubulin (Homo sapiens) [15]) | inhibition (INH) (Tubulin [16]) | inhibition (Tubulin (Homo sapiens) [17]) | inhibition (Tubulin (Homo sapiens) [18]) | Activity (MDA-MB-231 [19]) | also measured |
| --- | --- | --- | --- | --- | --- | --- | --- | --- | --- | --- | --- | --- | --- | --- | --- | --- | --- | --- | --- | --- | --- |
| COc1ccc(-c2ocnc2-c2cc(OC)c(SC)c(OC)c2)cc1O | Dose-dependent effect | Active | Active | Dose-dependent effect | 710 | Active | Active | Active | 250 | Active | Active | Active | Dose-dependent effect | Dose-dependent effect | Toxic | Active | Active | Active | Active | Active | IC50 (A-431 [20]): 250 nM; inhibition (Tubulin (Homo sapiens) [21]): Active; Activity (MCF7 [22]): Dose-dependent effect; Activity (MCF7 [23]): Active; IC50 (HaCaT [24]): 320 nM; IC50 (A549): > 20000 nM; IC50 [25]: > 20000 nM; inhibition (INH) (Tubulin [26]): Active; inhibition (Tubulin (Homo sapiens) [27]): Active; inhibition (Tubulin (Homo sapiens) [28]): Active; IC50 (HeLa [29]): 9 nM |
| COc1ccc(-c2ocnc2-c2cc(Br)c(OC)c(OC)c2)cc1SC | Dose-dependent effect | Active | Active | Dose-dependent effect | 920 | Active | Active | Active | 1160 | Active | Active | Active | Dose-dependent effect | Dose-dependent effect | Toxic | Active | Active | Active | Active | Active | IC50 (A-431 [20]): 430 nM; inhibition (Tubulin (Homo sapiens) [21]): Active; Activity (MCF7 [22]): Dose-dependent effect; Activity (MCF7 [23]): Active; IC50 (HaCaT [24]): 520 nM; IC50 (A549): > 20000 nM; IC50 [25]: > 20000 nM; inhibition (INH) (Tubulin [26]): Active; inhibition (Tubulin (Homo sapiens) [27]): Active; inhibition (Tubulin (Homo sapiens) [28]): Active; IC50 (HeLa [29]): 630 nM |
